Experimental data as given in ChEMBL document CHEMBL1764979, “Nucleoside transport inhibitors: structure-activity relationships for pyrimido[5,4-d]pyrimidine derivatives that potentiate pemetrexed cytotoxicity in the presence of α1-acid glycoprotein” (J Med Chem, 2011).
Active and inactive are the calls of the source. The calls are words filed in the database; no cut-off is given here.

What was measured:
[1] = Aqueous solubility of the compound; assay type: physicochemical; details: buffer
[2] = Chemical stability of the compound; assay type: physicochemical
[3] = system: COR-L23; test: Inhibition of ENT-mediated [3H]thymidine incorporation in human COR-L23 cells at 0.1 uM by liquid scintillation counting; assay type: cell-based
Procedure, shortened: (§1)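 Log-phase COR-L23 cells were seeded at 2 × 10^4/well, left overnight, PBS-washed and given serum-free medium with inhibitor. 3H-TdR was added (final 100 nM, 6.2 GBq/mmol) for 2 h at 37 °C. Cells were washed in ice-cold PBS, lysed in 0.5 M NaOH for 30 min, harvested onto glass-fibre filters with TCA/water/MeOH rinses, and scintillation counted. Mean ± SD of three independent experiments.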

[4] = system: COR-L23; test: Inhibition of ENT-mediated [3H]thymidine incorporation in human COR-L23 cells at 1 uM by liquid scintillation counting; assay type: cell-based; procedure, shortened: as §1
[5] = Inhibition of ENT-mediated [3H]thymidine incorporation in human COR-L23 cells by liquid scintillation counting; assay type: cell-based; details: COR-L23, 2 h; procedure, shortened: as §1
[6] = system: COR-L23; test: Potentiation of pemetrexed-induced growth inhibitory activity in human COR-L23 cells at 1 uM by SRB assay in presence of thymidine and hypoxanthine; assay type: functional; design: scale not given: the % may be the effect or the level left
Procedure, shortened: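 COR-L23 cells in RPMI 1640 with 10% FCS were seeded at 1 × 10^3/well and allowed to attach overnight. They were then given pemetrexed 200 nM, ± TdR 1 μM and HPX 10 μM (1% DMSO), ± inhibitor 1 μM, for three doublings, then fixed and read by SRB. % reversal = (growth arrest with pemetrexed + TdR/HPX + inhibitor)/(growth arrest with pemetrexed alone) × 100. Three independent experiments.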

[7] = system: L1210; details: Mus musculus, at 1 µM;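 further: uptake of tritiated thymidine through ENT transporters, counted by liquid scintillation, with alpha1-acid glycoprotein added at 5 mg/ml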
[8] = system: L1210; test: Inhibition of ENT-mediated [3H]thymidine incorporation in mouse L1210 cells at 1 uM by liquid scintillation counting; assay type: cell-based; details: in the assay text read “transport” for “incorporation”
Procedure, shortened: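 3H-TdR transport into murine L1210 leukaemia cells with inhibitor at 1.0 μM, tested with and without AGP (5 mg/mL). Mean and SD of three independent experiments.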

Structure (SMILES) | solubility [1] | Stability [2] | inhibition [3] [%] | inhibition [4] [%] | IC50 [5] [nM] | Activity [6] [%] | inhibition [7] | inhibition [8]
CCOC(=O)[C@H](Cc1ccccc1)NC(=O)OC(C)CNc1nc(NCc2ccc(OC)c(OC)c2)c2nc(NCC(C)OC(=O)N[C@@H](Cc3ccccc3)C(=O)OCC)nc(NCc3ccc(OC)c(OC)c3)c2n1 (some centres undefined) | Insoluble | Unstable | – | – | – | – | – | –
COC(=O)[C@@H](NC(=O)OC(C)CNc1nc(NCc2ccc(OC)c(OC)c2)c2nc(NCC(C)O)nc(NCc3ccc(OC)c(OC)c3)c2n1)C(C)C (some centres undefined) | – | Unstable | 79 | 95 | 7 | – | – | –
COc1ccc(CNc2nc(NCC(C)OC(=O)Nc3ccc(C(F)(F)F)cc3)nc3c(NCc4ccc(OC)c(OC)c4)nc(NCC(C)O)nc23)cc1OC (centres undefined) | – | Stable | 75 | 93 | 67 | >100 | Active | Active
COc1ccc(CNc2nc(NCC(C)OC(=O)[C@@H](NC(=O)OC(C)(C)C)C(C)C)nc3c(NCc4ccc(OC)c(OC)c4)nc(NCC(C)OC(=O)[C@@H](NC(=O)OC(C)(C)C)C(C)C)nc23)cc1OC (some centres undefined) | – | – | – | – | – | – | inactive | –
COc1ccc(CNc2nc(NCC(C)OC(=O)Nc3ccc(C(F)(F)F)cc3)nc3c(NCc4ccc(OC)c(OC)c4)nc(NCC(C)OC(=O)Nc4ccc(C(F)(F)F)cc4)nc23)cc1OC (centres undefined) | – | Stable | – | – | – | – | – | inactive
COc1ccc(CNc2nc(NCC(C)OC(=O)[C@@H](N)C(C)C)nc3c(NCc4ccc(OC)c(OC)c4)nc(NCC(C)OC(=O)Nc4ccccc4)nc23)cc1OC (some centres undefined) | – | – | 68 | 92 | 44 | >100 | – | –
COc1ccc(CNc2nc(NCC(C)OC(=O)Nc3ccccc3)nc3c(NCc4ccc(OC)c(OC)c4)nc(NCC(C)OC(=O)CCC(=O)O)nc23)cc1OC (centres undefined) | – | Unstable | 75 | 94 | 7 | >100 | – | –
COc1ccc(CNc2nc(NCC(C)OC(=O)CCC(=O)O)nc3c(NCc4ccc(OC)c(OC)c4)nc(NCC(C)OC(=O)CCC(=O)O)nc23)cc1OC (centres undefined) | – | – | – | – | – | – | inactive | –
COc1ccc(CNc2nc(NCC(C)OC(=O)[C@@H](N)C(C)C)nc3c(NCc4ccc(OC)c(OC)c4)nc(NCC(C)OC(=O)[C@@H](N)C(C)C)nc23)cc1OC.Cl.Cl (some centres undefined) | – | – | 59 | 87 | 70 | >100 | Active | –
COc1ccc(CNc2nc(NCC(C)OP(=O)(O)O)nc3c(NCc4ccc(OC)c(OC)c4)nc(NCC(C)OC(=O)Nc4ccccc4)nc23)cc1OC (centres undefined) | – | Unstable | 53 | 75 | 218 | – | – | –
CCOC(=O)CNC(=O)OC(C)CNc1nc(NCc2ccc(OC)c(OC)c2)c2nc(NCC(C)OC(=O)NCC(=O)OCC)nc(NCc3ccc(OC)c(OC)c3)c2n1 (centres undefined) | – | Unstable | – | – | – | – | – | > 90%
COc1ccc(CNc2nc(NCC(C)OC(=O)Nc3ccc([N+](=O)[O-])cc3)nc3c(NCc4ccc(OC)c(OC)c4)nc(NCC(C)O)nc23)cc1OC (centres undefined) | – | Stable | 84 | 96 | 60 | >100 | Active | Active
CCOC(=O)[C@H](C)NC(=O)OC(C)CNc1nc(NCc2ccc(OC)c(OC)c2)c2nc(NCC(C)O)nc(NCc3ccc(OC)c(OC)c3)c2n1 (some centres undefined) | – | Unstable | 39 | 68 | 435 | – | – | –
COc1ccc(CNc2nc(NCC(C)OC(=O)Nc3ccccc3)nc3c(NCc4ccc(OC)c(OC)c4)nc(NCC(O)CO)nc23)cc1OC (centres undefined) | – | – | 69 | 91 | 10 | >100 | – | –
COc1ccc(CNc2nc(NCC(C)OC(=O)Nc3ccc([N+](=O)[O-])cc3)nc3c(NCc4ccc(OC)c(OC)c4)nc(NCC(C)OC(=O)Nc4ccc([N+](=O)[O-])cc4)nc23)cc1OC (centres undefined) | – | Stable | – | – | – | – | – | inactive
COc1ccc(CNc2nc(NC[C@H](C)O)nc3c(NCc4ccc(OC)c(OC)c4)nc(NC[C@H](C)O)nc23)cc1OC | – | – | 68 | 93 | 31 | – | – | –
COc1ccc(CNc2nc(NCC(C)OC(=O)Nc3ccccc3)nc3c(NCc4ccc(OC)c(OC)c4)nc(NCC(C)OC(=O)Nc4ccccc4)nc23)cc1OC (centres undefined) | – | Stable | – | – | – | – | – | –
COc1ccc(CNc2nc(NCC(C)OC(=O)[C@@H](N)C(C)C)nc3c(NCc4ccc(OC)c(OC)c4)nc(NCC(C)O)nc23)cc1OC.Cl (some centres undefined) | – | – | 64 | 89 | 39 | >100 | – | –
COc1ccc(CNc2nc(NCC(C)OC(=O)Nc3ccccc3)nc3c(NCc4ccc(OC)c(OC)c4)nc(NCC(C)O)nc23)cc1OC (centres undefined) | – | Stable | 81 | 97 | 8 | >100 | Active | Active
COc1ccc(CNc2nc(NCC(C)OC(=O)Nc3ccccc3)nc3c(NCc4ccc(OCCN5CCOCC5)c(OC)c4)nc(NCC(C)O)nc23)cc1OC (centres undefined) | – | – | 80 | 97 | 22 | >100 | – | –
C=CCOc1ccc(CNc2nc(NCC(C)O)nc3c(NCc4ccc(OC)c(OC)c4)nc(NCC(C)O)nc23)cc1OC (centres undefined) | – | – | 81 | 96 | 14 | – | – | –
COc1ccc(CNc2nc(NCC(C)O)nc3c(NCc4ccc(OC)c(OC)c4)nc(NCC(C)O)nc23)cc1OC (centres undefined) | – | Stable | 66 | 90 | 26 | >100 | Active | > 90%
CCOC(=O)[C@H](Cc1ccccc1)NC(=O)OC(C)CNc1nc(NCc2ccc(OC)c(OC)c2)c2nc(NCC(C)O)nc(NCc3ccc(OC)c(OC)c3)c2n1 (some centres undefined) | – | Unstable | – | – | – | – | – | –
COc1ccc(CNc2nc(NCC(C)OC(=O)CCC(=O)O)nc3c(NCc4ccc(OC)c(OC)c4)nc(NCC(C)O)nc23)cc1OC (centres undefined) | – | – | – | – | – | – | Active | –
OCCN(CCO)c1nc(N2CCCCC2)c2nc(N(CCO)CCO)nc(N3CCCCC3)c2n1 [DIPYRIDAMOLE] | – | – | 78 | 96 | 15 | >100 | – | –
COc1ccc(NC(=O)OC(C)CNc2nc(NCc3ccc(OC)c(OC)c3)c3nc(NCC(C)O)nc(NCc4ccc(OC)c(OC)c4)c3n2)cc1 (centres undefined) | – | Stable | 84 | 98 | 4 | >100 | – | –
COc1ccc(NC(=O)OC(C)CNc2nc(NCc3ccc(OC)c(OC)c3)c3nc(NCC(C)OC(=O)Nc4ccc(OC)cc4)nc(NCc4ccc(OC)c(OC)c4)c3n2)cc1 (centres undefined) | – | Stable | – | – | – | – | – | –
CCOC(=O)[C@H](C)NC(=O)OC(C)CNc1nc(NCc2ccc(OC)c(OC)c2)c2nc(NCC(C)OC(=O)N[C@@H](C)C(=O)OCC)nc(NCc3ccc(OC)c(OC)c3)c2n1 (some centres undefined) | Insoluble | Unstable | – | – | – | – | – | –
CCOC(=O)CNC(=O)OC(C)CNc1nc(NCc2ccc(OC)c(OC)c2)c2nc(NCC(C)O)nc(NCc3ccc(OC)c(OC)c3)c2n1 (centres undefined) | – | Unstable | 85 | 94 | 59 | – | Active | > 90%
COc1ccc(CNc2nc(NCC(C)OC(=O)[C@@H](NC(=O)OC(C)(C)C)C(C)C)nc3c(NCc4ccc(OC)c(OC)c4)nc(NCC(C)O)nc23)cc1OC (some centres undefined) | – | – | – | – | – | – | inactive | –
